Key:
[1] = substrate: O=C(OC[C@H]1O[C@@H](O)[C@@H](O)[C@@H](O)[C@@H]1O)c1ccccc1; assay: (§1) Activity at Neisseria meningitidis lgtC by UV-VIS spectroscopy
Summary of the method: (§2)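 Continuous coupled assay: UDP release from LgtC-catalysed galactose transfer (UDP-Gal donor) coupled to NADH oxidation, followed at 340 nm (ε = 6.22 mM–1cm–1) in a temperature-controlled spectrophotometer. Initial rates were fitted directly to obtain kinetic parameters (kcat, Km, kcat/Km).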

[2] = substrate: OC[C@H]1O[C@@H](O[C@H]2[C@H](O)[C@@H](O)[C@H](OCc3ccccc3)O[C@@H]2CO)[C@H](O)[C@@H](O)[C@@H]1O; assay: as §1; summary of the method: as §2
LACTOSE, ANHYDROUS [3] = assay: as §1; summary of the method: as §2
[4] = substrate: O[C@@H]1[C@@H](O)[C@H](OCc2ccccc2)OC[C@H]1O; assay: as §1; summary of the method: as §2
[5] = substrate: OC[C@H]1OC(O)[C@H](O)[C@@H](O)[C@@H]1O; assay: (§3) Ratio of Kcat to Km for Neisseria meningitidis lgtC; summary of the method: as §2
[6] = substrate: O=C(OC[C@H]1O[C@@H](O)[C@@H](O)[C@@H](O)[C@@H]1O)c1ccccc1; assay: as §3; summary of the method: as §2
[7] = substrate: O=C[C@H](O)[C@@H](O)[C@H](O)CO; assay: as §3; summary of the method: as §2
[8] = substrate: O[C@H]1[C@H](O)[C@@H](O)[C@H](O)[C@@H](O)[C@H]1O; assay: as §3; summary of the method: as §2
[9] = substrate: O=C(O[C@@H]1CO[C@@H](O)[C@H](O)[C@H]1O)c1ccccc1; assay: as §3; summary of the method: as §2
[10] = substrate: O[C@@H]1[C@H](O)[C@@H](O)OC[C@H]1O; assay: as §3; summary of the method: as §2
[11] = substrate: OC[C@H]1OC(O)[C@@H](O)[C@@H](O)[C@@H]1O; assay: as §3; summary of the method: as §2
[12] = substrate: CCCCCCCCO[C@@H]1O[C@H](CO)[C@H](O)[C@H](O)[C@H]1O; assay: as §3; summary of the method: as §2
[13] = substrate: OC1OC[C@@H](O)[C@@H](O)[C@@H]1O; assay: as §3; summary of the method: as §2
[14] = substrate: CCCCCCCCO[C@@H]1O[C@H](CO)[C@@H](O)[C@H](O)[C@H]1O; assay: as §3; summary of the method: as §2
[15] = substrate: OC[C@H]1O[C@@H](O[C@H]2[C@H](O)[C@@H](O)[C@H](OCc3ccccc3)O[C@@H]2CO)[C@H](O)[C@@H](O)[C@@H]1O; assay: as §3; summary of the method: as §2
LACTOSE, ANHYDROUS [16] = assay: as §3; summary of the method: as §2
[17] = substrate: O=C[C@H](O)[C@@H](O)[C@@H](O)[C@H](O)CO; assay: as §3; summary of the method: as §2
[18] = substrate: OC[C@H]1OC(O)[C@H](O)[C@H](O)[C@@H]1O; assay: as §3; summary of the method: as §2
[19] = substrate: O[C@@H]1[C@@H](O)[C@H](OCc2ccccc2)OC[C@H]1O; assay: as §3; summary of the method: as §2
[20] = substrate: CCCCCCCCO[C@@H]1OC[C@@H](O)[C@H](O)[C@H]1O; assay: as §3; summary of the method: as §2

B1: Alpha 1,4 galactosyltransferase (Neisseria meningitidis), Q8KHJ3 (protein)
chain: MDIVFAADDNYAAYLCVAAKSVEAAHPDTEIRFHVLDAGISEANRAAVAANLRGGGNIRFIDVNPEDFAGFPLNIRHISITTYARLKLGEYIADCDKVLYLDIDVLVRDSLKPLWDTDLGDNWLGACIDLFVERQNAYKQKIGMADGEYYFNAGVLLINLKKWRQHDIFKMACEWVEQYKDVMQYQDQDILNGLFKGGVCYANSRFNFMPTNDAFMANRFASRHTDPLYRDRTYTAMPVAVSHYCGPAKPWHRDCTAWGAERFTELAGSLTSVPEEWRGKLAVPHRVFPTKRMLQRWRRKLSARFLRKIY
Work on B1 yielded a Km [1] of 30 mM, a kcat [1] of 2.5 s⁻¹ and a Km [2] of 35 mM. For the same protein, the kcat [2] was 1 s⁻¹, the Km (LACTOSE, ANHYDROUS [3]) was 40 mM and the kcat (LACTOSE, ANHYDROUS [3]) was 160 s⁻¹. For the same protein, the Km [4] was 15 mM, the kcat [4] was 10 s⁻¹ and the kcat/Km [5] was 3.33 M⁻¹ s⁻¹. It also gave a kcat/Km [6] of 83.3 M⁻¹ s⁻¹, a kcat/Km [7] of 30 M⁻¹ s⁻¹ and a kcat/Km [8] of 3.33 M⁻¹ s⁻¹. The kcat/Km [9] was 200 M⁻¹ s⁻¹, the kcat/Km [10] was 5 M⁻¹ s⁻¹ and the kcat/Km [11] was 5 M⁻¹ s⁻¹. For the same protein, the kcat/Km [12] was 63.3 M⁻¹ s⁻¹, the kcat/Km [13] was 1.67 M⁻¹ s⁻¹ and the kcat/Km [14] was 23.3 M⁻¹ s⁻¹. The kcat/Km [15] was 28.3 M⁻¹ s⁻¹, the kcat/Km (LACTOSE, ANHYDROUS [16]) was 4000 M⁻¹ s⁻¹ and the kcat/Km [17] was 5 M⁻¹ s⁻¹. The kcat/Km [18] was 0.833 M⁻¹ s⁻¹, the kcat/Km [19] was 667 M⁻¹ s⁻¹ and the kcat/Km [20] was 367 M⁻¹ s⁻¹.
